Experimental data from different studies.
Lines come from different studies, so protocols differ.
P2RX7: P2X purinoceptor 7 (P2RX7, Homo sapiens, UniProt Q99572)
gag-pol integrase: Gag-Pol polyprotein, integrase (gag-pol, Human immunodeficiency virus 1, UniProt P12497)
IDE: Insulin-degrading enzyme (IDE, Homo sapiens, UniProt P14735)
MET: Hepatocyte growth factor receptor (MET, Homo sapiens, UniProt P08581)
STK4: Serine/threonine-protein kinase 4 (STK4, Homo sapiens, UniProt Q13043)
Ptgs2: Prostaglandin G/H synthase 2 (Ptgs2, Mus musculus, UniProt Q05769)

`Cc1[nH]c(/C=C2\C(=O)Nc3ccc(S(=O)(=O)N(C)c4cccc(Cl)c4)cc32)c(C)c1C(=O)N1CCN(C)CC1` gave an IC50 of 5 nM (Hepatocyte growth factor receptor, non-phosphorylated (MET, Homo sapiens, UniProt P08581); enzyme activity; inhibitor; TR-FRET).
For `FC(F)(F)c1cccc(-c2nnc(S)o2)c1`, the IC50 was 1500 nM (P2RX7; calcium signal; antagonist).
For `O=C(O)[C@H](Cc1ccc2ccccc2c1)NC(=O)C1(c2ccc(F)cc2)CCN(S(=O)(=O)c2ccccc2)CC1`, the IC50 was 150000 nM (gag-pol integrase; enzyme activity; inhibitor; TR-FRET).
`COC(=O)c1ccc(NC(=O)NC2=CC(=O)CC(C)(C)C2)cc1` gave an IC50 of 3300 nM (crk3 (Leishmania mexicana, UniProt O15851); enzyme activity; inhibitor; radiometric).
`CC(C)(C)n1nc(-c2cnc3cc(OC4CC4)ccc3c2)c(C(N)=O)c1N` has an IC50 of over 10000 nM (Tyrosine-protein kinase JAK3 (JAK3, Homo sapiens, UniProt P52333); cell-free assay).
`CC(C)(C)OC(=O)[C@H](Cc1c[nH]cn1)NC(=O)CN(CCCc1ccccc1)CC(=O)O` has an IC50 of 400 nM (IDE; enzyme activity; inhibitor; fluorescence).
`O=C(Nc1ccccc1OS(=O)(=O)c1cccs1)c1ccc2ncccc2c1` gave an IC50 of 2480 nM (P2RX7; calcium signal; antagonist).
`C[C@H]1C[C@@H](N2C(=N)N[C@](C)(c3cccc(Nc4ccc(C5CC5)nc4)c3Cl)CC2=O)CCO1` gave an IC50 of 8000 nM (Sodium channel protein type 10 subunit alpha (SCN10A, Homo sapiens, UniProt Q9Y5Y9); ion current; inhibitor; patch clamp).
`COc1cccc(F)c1Cn1cnc(-c2ccc(F)cc2)c1-c1ccncc1` has an IC50 of 1230 nM (TGF-beta receptor type-1 (TGFBR1, Homo sapiens, UniProt P36897); cell-free assay; TR-FRET).
`Cc1cc(Oc2ccc(NC(=O)c3sc(-c4ccccc4)nc3C)cc2F)c2nncn2n1` gave an IC50 of 630 nM (MET; enzyme activity; inhibitor; mobility shift).
`CN1CCN(c2ccc(Nc3ncc4cc(C#N)c(=O)n(C5CCCC5)c4n3)cc2)CC1` gave an IC50 of 7070 nM (STK4; enzyme activity; inhibitor).
With `CC(C)COC(=O)[C@H](Cc1cnc[nH]1)NC(=O)CN(CC(=O)O)Cc1ccccc1` the IC50 was 600 nM (IDE; enzyme activity; inhibitor; fluorescence).
The IC50 of `Cc1ccc(S(=O)(=O)Oc2ccccc2NC(=O)c2ccc3ncccc3c2)cc1` is reported as 1490 nM (P2RX7; calcium signal; antagonist).
The IC50 of `O=C(O)[C@H](Cc1ccc2ccccc2c1)NC(=O)C1(c2ccc3ccccc3c2)CCN(S(=O)(=O)c2ccccc2)CC1` is reported as 54700 nM (gag-pol integrase; enzyme activity; inhibitor; TR-FRET).
The IC50 of `COc1ccc2c(Oc3ccc4c(C(=O)Nc5ccccc5N)cccc4c3)ccnc2c1` is reported as over 500 nM (MET; enzyme activity; inhibitor).
With `Cc1cc(Oc2ccc(NC(=O)c3sc(-c4ccc(F)cc4)nc3C)cc2)c2nncn2n1` the IC50 was 790 nM (MET; enzyme activity; inhibitor; mobility shift).
`CC(C)C[C@H](CC(=O)NO)C(=O)N[C@@H](Cc1ccccc1)C(=O)NCCN1CCOCC1` gave an IC50 of 3 nM (Interstitial collagenase (MMP1, Homo sapiens, UniProt P03956); enzyme activity; inhibitor; absorbance).
The IC50 of `O=C(O)CN(CC(=O)N[C@H](CO)Cc1c[nH]cn1)Cc1ccccc1` is reported as 4100 nM (IDE; enzyme activity; inhibitor; fluorescence).
With `Cc1cc(Oc2ccc(NC(=O)c3sc(-c4ccncc4)nc3C)cc2F)c2nncn2n1` the IC50 was 650 nM (MET; enzyme activity; inhibitor; mobility shift).
`NC(=O)[C@H](Cc1c[nH]cn1)NC(=O)CN(CC(=O)O)Cc1ccccc1` has an IC50 of 1400 nM (IDE; enzyme activity; inhibitor; fluorescence).
`CC(C(=O)O)c1cccc(C(=O)c2ccccc2)c1` (stereo not shown) has an IC50 of 720 nM (Ptgs2; enzyme activity; inhibitor).
With `Cc1cnc(-c2ccc(-c3ccc(NC(=O)Nc4c(F)cc(F)cc4F)cc3F)c3c2C(=O)NC3)[nH]1` the IC50 was 2.1 nM (STK4; enzyme activity; inhibitor).
`Sc1nnc(-c2cc(-c3ccccc3)nc3ccccc23)o1` has an IC50 of 7270 nM (P2RX7; calcium signal; antagonist).
The IC50 of `COC(=O)[C@H](Cc1c[nH]cn1)NC(=O)CN(CC(=O)NO)Cc1ccccc1` is reported as 3200 nM (IDE; enzyme activity; inhibitor; fluorescence).
The IC50 of `CCCC[C@H](NC(=O)C1CN(C)C1)c1ncc(-c2cc3ccccc3nc2OC)[nH]1` is reported as 16 nM (Histone deacetylase 3 (HDAC3, Homo sapiens, UniProt O15379); enzyme activity; inhibitor).
The IC50 of `COC(=O)[C@H](Cc1c[nH]cn1)NC(=O)CN(CC(=O)O)Cc1ccc(F)cc1` is reported as 2500 nM (IDE; enzyme activity; inhibitor; fluorescence).
With `Cc1ccc(C(=O)Nc2ccc(Oc3cc4cnn(C)c4cc3-c3cn[nH]c3)c(F)c2)c(=O)n1-c1ccc(F)cc1` the IC50 was 300 nM (Macrophage colony-stimulating factor 1 receptor (CSF1R, Homo sapiens, UniProt P07333); phosphorylation in cells; inhibitor; western blot).
With `CC[C@H](C)[C@H](NC(C)=O)C(=O)N[C@@H](CCC(=O)O)C(=O)N[C@H](C(=O)N[C@H](C=O)CC(=O)O)[C@@H](C)O` the IC50 was 17.3 nM (Caspase-1 (CASP1, Homo sapiens, UniProt P29466); enzyme activity; inhibitor).
`COC(=O)[C@H](Cc1c[nH]cn1)NC(=O)CN(CCCc1ccccc1)CC(=O)O` gave an IC50 of 1000 nM (IDE; enzyme activity; inhibitor; fluorescence).
With `CC/C=C\C/C=C\C/C=C\C/C=C\C/C=C\CCCC(=O)O` the IC50 was 35000 nM (POLE (Homo sapiens, UniProt Q07864); enzyme activity; inhibitor).
`CC(C)C[C@H](NC(=O)[C@H](Cc1ccccc1)NC(=O)[C@H](Cc1ccc(O)cc1)NC(=O)CNC(=O)[C@H](CCCNC(=N)N)NC(=O)[C@H](CO)NC(=O)[C@H](CCC(N)=O)NC(=O)[C@H](CO)NC(=O)[C@H](C)NC(=O)[C@H](Cc1ccccc1)NC(=O)[C@@H]1CCCN1C(=O)[C@H](CO)NC(=O)[C@H](CCC(N)=O)NC(=O)[C@H](Cc1ccccc1)NC(=O)[C@H](CCC(=O)O)NC(=O)[C@H](CCC(=O)O)NC(=O)[C@H](CC(=O)O)NC(=O)[C@@H](NC(=O)[C@H](CCCNC(=N)N)NC(=O)[C@@H](N)Cc1ccccc1)C(C)C)C(=O)N[C@@H](Cc1ccccc1)C(=O)N[C@@H](CCCNC(=N)N)C(=O)N1CCC[C@H]1C(=O)N[C@@H](CCCNC(=N)N)C(=O)N[C@@H](CC(N)=O)C(N)=O` has an IC50 of 0.219 nM (Neuromedin-U receptor 2 (NMUR2, Homo sapiens, UniProt Q9GZQ4); ligand displacement; radioligand).
`O=C(O)CC1=C/C(=C\c2cccc(-c3ccc(F)cc3)n2)c2ccc(F)cc21` gave an IC50 of 670 nM (Ptgs2; enzyme activity; inhibitor).
The IC50 of `CC(C)(C)OC(=O)[C@H](Cc1c[nH]cn1)NC(=O)CN(CC(=O)O)Cc1ccccc1` is reported as 800 nM (IDE; enzyme activity; inhibitor; fluorescence).
The IC50 of `CNC(=O)c1cc2c(Oc3ccc(NC(=O)C4(C(=O)Nc5ccc(F)cc5)CC4)cc3)ccnc2cc1OC` is reported as 4 nM (Hepatocyte growth factor receptor (MET, Homo sapiens, UniProt P08581, D1228H); enzyme activity; inhibitor; radiometric).
